Legend:
[1] = biological target: T1, Amine oxidase [flavin-containing] B (Bos taurus, UniProt P56560); assay: Inhibition of Monoamine oxidase-B from Bovine liver
T1 sequence (P56560 whole entry): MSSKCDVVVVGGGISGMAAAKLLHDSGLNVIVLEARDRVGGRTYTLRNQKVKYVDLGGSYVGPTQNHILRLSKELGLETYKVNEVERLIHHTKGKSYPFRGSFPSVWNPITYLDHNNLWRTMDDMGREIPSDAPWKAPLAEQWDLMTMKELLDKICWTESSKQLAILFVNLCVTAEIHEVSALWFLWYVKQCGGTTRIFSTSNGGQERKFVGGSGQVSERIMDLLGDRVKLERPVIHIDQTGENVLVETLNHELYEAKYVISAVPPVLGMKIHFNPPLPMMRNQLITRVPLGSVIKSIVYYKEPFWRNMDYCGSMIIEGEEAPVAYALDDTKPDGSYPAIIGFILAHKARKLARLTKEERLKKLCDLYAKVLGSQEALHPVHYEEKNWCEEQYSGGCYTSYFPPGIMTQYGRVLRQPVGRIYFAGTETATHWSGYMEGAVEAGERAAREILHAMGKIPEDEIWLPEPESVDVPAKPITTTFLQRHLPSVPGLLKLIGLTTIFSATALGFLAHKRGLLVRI
How it was run: (§1)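 Bovine liver MAO-B was added to inhibitor at various concentrations in 100 mM potassium phosphate, pH 7.40, with 2.0 mM β-mercaptoethanol or glutathione, at 25 °C. Aliquots taken over time were assayed with 0.5 mM cinnamylamine in 100 mM Tris, pH 9.0, and corrected against a no-inhibitor control. Ki and kinact came from Kitz–Wilson analysis.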

[2] = biological target: T1, Amine oxidase [flavin-containing] B; assay: Catalysis activity was calculated for Monoamine oxidase-B from Bovine liver; conditions: cattle
How it was run: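 Purified bovine liver MAO-B, with the test amine as substrate. Km and kcat were obtained by following the rate of hydrogen peroxide formation.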

[3] = biological target: T1, Amine oxidase [flavin-containing] B; assay: Inactivation kinetic constant Monoamine oxidase-B from Bovine liver; conditions: cattle; how it was run: as §1

SMILES | Ki [1] | k cat [2] | kinact [3]
CN(C)CCCc1ccccc1 | 0.38 mM | 0.21 s⁻¹ | 0.00717 s⁻¹
CCCNCCc1ccccc1 | 4 mM | – | 0.0767 s⁻¹
CN(C)CCc1ccccc1 | 7.1 mM | 1.4 s⁻¹ | 0.128 s⁻¹
CN(C)CCCCc1ccccc1 | 10 mM | – | 4.83e-05 s⁻¹
CCCCCN(C)C | 2.1 mM | – | 0.000267 s⁻¹
CN(C)CCC(=O)c1ccccc1 | 0.35 mM | – | 0.0288 s⁻¹

Source: ChEMBL document CHEMBL1127022, “Transformation of monoamine oxidase-B primary amine substrates into time-dependent inhibitors. Tertiary amine homologues of primary amine substrates” (J Med Chem, 1993)
